# Test results reported in ChEMBL document CHEMBL4024771, “Optimization of Orally Bioavailable Enhancer of Zeste Homolog 2 (EZH2) Inhibitors Using Ligand and Property-Based Design Strategies: Identification of Development Candidate …” (J Med Chem, 2018).
# Experiments:
# [1] = molecular target: Histone-lysine N-methyltransferase EZH2 (Homo sapiens, UniProt Q15910, Y641N); test: Inhibition of EZH2 Y641N mutant (unknown origin) using oligonucleosomes as substrate after 60 mins in presence of [3H]SAM by scintillation counting analysis
# Chain of Histone-lysine N-methyltransferase EZH2 (Q15910 whole entry Y641N): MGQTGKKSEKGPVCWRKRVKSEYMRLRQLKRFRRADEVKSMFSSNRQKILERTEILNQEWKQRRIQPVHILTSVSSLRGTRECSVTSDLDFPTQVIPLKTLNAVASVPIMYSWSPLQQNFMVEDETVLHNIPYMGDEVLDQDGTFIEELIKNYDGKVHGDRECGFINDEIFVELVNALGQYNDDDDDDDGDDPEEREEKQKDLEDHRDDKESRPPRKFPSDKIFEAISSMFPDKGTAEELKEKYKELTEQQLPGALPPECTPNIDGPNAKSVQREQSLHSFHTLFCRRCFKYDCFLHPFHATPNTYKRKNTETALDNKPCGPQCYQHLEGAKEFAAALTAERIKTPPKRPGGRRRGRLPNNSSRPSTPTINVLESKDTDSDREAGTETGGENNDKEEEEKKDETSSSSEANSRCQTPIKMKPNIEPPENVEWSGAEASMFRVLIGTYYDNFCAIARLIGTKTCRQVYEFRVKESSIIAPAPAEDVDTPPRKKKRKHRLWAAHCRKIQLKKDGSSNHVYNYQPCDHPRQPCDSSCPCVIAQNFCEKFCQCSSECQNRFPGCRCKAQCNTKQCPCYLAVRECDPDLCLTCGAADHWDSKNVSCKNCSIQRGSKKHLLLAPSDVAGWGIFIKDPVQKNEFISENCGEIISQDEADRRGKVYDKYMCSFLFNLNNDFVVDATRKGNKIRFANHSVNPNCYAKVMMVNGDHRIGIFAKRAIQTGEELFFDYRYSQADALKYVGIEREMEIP
# [2] = Intrinsic clearance in human liver microsomes assessed per mg protein at 1 uM preincubated for 10 mins followed by NADPH addition measured after 45 mins by LC-MS/MS analysis; type: ADME, microsome; conditions: liver microsomes, read-out: CLH
# How it was run: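 Test compound (1 μM) with pooled liver microsomes (0.8 mg/mL protein) in 100 mM potassium phosphate pH 7.4, 10 min preincubation, started with 2 mM NADPH, 45 min at 37 °C, in triplicate. Samples quenched with cold methanol containing buspirone internal standard, analysed by LC−MS/MS. CLint derived from t1/2 of parent loss (log-linear slope).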
# [3] = Passive permeability in MDCK cells at 2 uM after 90 mins by LC-MS/MS analysis; type: ADME, cell-based, Canis lupus familiaris; conditions: dog, MDCK; read-out: permeability
# How it was run: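 Low-efflux MDCK cells (MDCK-LE) on 96-well inserts, used on day 4. Monodirectional transport of 2 μM drug in transport buffer with 0.1% DMSO at 37 °C. Donor and receiver sampled at 0 and 90 min for LC−MS/MS. Donor pH 6.5 and 7.4, receiver pH 7.4.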
# [4] = Clearance in mouse hepatocytes assessed per million cells; type: ADME, cell-based, Hepatocyte; conditions: read-out: CLH
# [5] = Clearance in rat at 2 mg/kg, iv; type: ADME, organism-based; conditions: in vivo
# Cytochrome P450 1A2 = molecular target: T1, Cytochrome P450 1A2 (Homo sapiens, UniProt P05177); test: Inhibition of CYP1A2 (unknown origin); type: ADME
# T1 sequence (P05177 whole entry): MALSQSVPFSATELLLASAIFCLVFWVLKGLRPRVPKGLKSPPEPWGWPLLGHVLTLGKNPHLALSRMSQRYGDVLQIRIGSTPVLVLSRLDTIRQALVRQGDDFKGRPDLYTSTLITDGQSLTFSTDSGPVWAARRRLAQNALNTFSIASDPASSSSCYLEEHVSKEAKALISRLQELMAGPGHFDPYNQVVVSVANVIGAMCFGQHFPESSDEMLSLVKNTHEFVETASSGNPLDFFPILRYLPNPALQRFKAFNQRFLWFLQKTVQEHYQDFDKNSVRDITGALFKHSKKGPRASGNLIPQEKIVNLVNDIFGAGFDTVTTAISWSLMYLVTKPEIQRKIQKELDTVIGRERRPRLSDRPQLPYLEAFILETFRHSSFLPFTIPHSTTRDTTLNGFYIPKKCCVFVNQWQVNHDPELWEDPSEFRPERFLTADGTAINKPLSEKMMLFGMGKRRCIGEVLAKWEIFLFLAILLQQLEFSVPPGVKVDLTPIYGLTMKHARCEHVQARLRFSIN
# Cytochrome P450 2C9 = Cytochrome P450 2C9 (Homo sapiens, UniProt P11712); test: Inhibition of CYP2C9 (unknown origin); type: ADME
# Chain of Cytochrome P450 2C9 (P11712 whole entry): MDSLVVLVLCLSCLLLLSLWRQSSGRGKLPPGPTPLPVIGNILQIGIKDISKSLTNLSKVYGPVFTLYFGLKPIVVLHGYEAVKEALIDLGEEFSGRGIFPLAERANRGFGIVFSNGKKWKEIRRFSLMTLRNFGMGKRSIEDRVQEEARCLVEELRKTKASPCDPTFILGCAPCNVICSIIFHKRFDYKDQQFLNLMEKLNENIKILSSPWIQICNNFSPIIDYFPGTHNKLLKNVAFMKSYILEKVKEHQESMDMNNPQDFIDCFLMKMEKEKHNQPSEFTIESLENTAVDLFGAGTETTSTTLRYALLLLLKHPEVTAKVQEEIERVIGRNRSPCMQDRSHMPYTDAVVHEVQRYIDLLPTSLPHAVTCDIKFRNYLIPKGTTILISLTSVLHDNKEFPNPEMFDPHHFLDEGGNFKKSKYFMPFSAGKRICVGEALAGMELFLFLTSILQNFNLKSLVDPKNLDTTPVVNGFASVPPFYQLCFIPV
# Cytochrome P450 2D6 = Cytochrome P450 2D6 (Homo sapiens, UniProt P10635); test: Inhibition of CYP2D6 (unknown origin); type: ADME
# Chain of Cytochrome P450 2D6 (P10635 whole entry): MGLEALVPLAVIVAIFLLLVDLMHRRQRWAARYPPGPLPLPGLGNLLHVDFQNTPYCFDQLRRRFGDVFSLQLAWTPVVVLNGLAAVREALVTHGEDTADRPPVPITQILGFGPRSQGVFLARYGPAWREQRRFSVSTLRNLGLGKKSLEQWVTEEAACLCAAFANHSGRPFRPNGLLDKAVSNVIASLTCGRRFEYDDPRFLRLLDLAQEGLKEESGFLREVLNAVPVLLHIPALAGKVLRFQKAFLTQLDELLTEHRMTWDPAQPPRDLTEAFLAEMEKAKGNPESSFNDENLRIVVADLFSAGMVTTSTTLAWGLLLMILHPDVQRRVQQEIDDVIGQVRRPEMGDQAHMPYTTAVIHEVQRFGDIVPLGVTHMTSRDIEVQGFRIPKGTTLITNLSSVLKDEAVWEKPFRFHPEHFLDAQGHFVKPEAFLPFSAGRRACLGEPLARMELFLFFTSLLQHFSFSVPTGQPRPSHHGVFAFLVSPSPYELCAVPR
# [6] = tested on: Histone-lysine N-methyltransferase EZH2 (Homo sapiens), Q15910 [Y641N]
# Chain of Histone-lysine N-methyltransferase EZH2 (Homo sapiens), Q15910 [Y641N] (Q15910 whole entry Y641N): as the sequence (Q15910 whole entry Y641N) above
smiles,measurement,setting,value
COc1cc(C)[nH]c(=O)c1CN1CCc2c(Cl)cc([C@H](OC)C3COC3)c(Cl)c2C1=O [MEVROMETOSTAT],Ki,[1],< 0.0001 µM
same,microsomal CLint at 1 µM,[2],39 µL/min/mg
same,"Papp at […], 2 µM",[3],4.8 ×10⁻⁶ cm/s
same,hepatocyte CLint,[4],60.1 µL/min/1e6 cells
same,clearance,[5],70 mL/min/kg
same,IC50,Cytochrome P450 1A2,> 30 µM
same,IC50,Cytochrome P450 2C9,> 30 µM
same,IC50,Cytochrome P450 2D6,> 30 µM
same,T1/2,[6],6 h
